# TAAR1 antagonist = human TAAR1 antagonism; Q96RJ0; CHO RD-HGA16 TAAR1, Fluo-8 calcium fluorescence, antagonist; inhibition, % at 3 µM; actives 1.5% (n = 360,000); AID 624466;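 active = inhibition above a per-plate cutoff, the mean inhibition of test compounds on that plate plus 3 SD, cut at about 49% in these data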
#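 Test system: RD-HGA16 CHO cells with stable hTAAR1 and Gα16 / Probe or stimulus: EC80 β-phenethylamine stimulus / Times: seeding 17-24 h prior, 75-min 37 °C, 30-min RT dye loading / Detection: Fluo-8 calcium-sensitive fluorescence / Read-out basis: % inhibition scaled between DMSO and EC80 PEA controls / Repeats: singlicate, one well per test compound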
# OX1R antag-1 = antagonists of human orexin 1 receptor; CHO/OX1R cells, Fluo-8 calcium fluorescence, orexin A; inhibition, % at 5 µM; actives 0.43% (n = 330,000); AID 434989;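 active = inhibition above its plate's threshold, mean inhibition of all tested compounds on the plate plus 3 SD, cut at about 37% in these data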
# Target sequence (O43613 whole entry, looked up): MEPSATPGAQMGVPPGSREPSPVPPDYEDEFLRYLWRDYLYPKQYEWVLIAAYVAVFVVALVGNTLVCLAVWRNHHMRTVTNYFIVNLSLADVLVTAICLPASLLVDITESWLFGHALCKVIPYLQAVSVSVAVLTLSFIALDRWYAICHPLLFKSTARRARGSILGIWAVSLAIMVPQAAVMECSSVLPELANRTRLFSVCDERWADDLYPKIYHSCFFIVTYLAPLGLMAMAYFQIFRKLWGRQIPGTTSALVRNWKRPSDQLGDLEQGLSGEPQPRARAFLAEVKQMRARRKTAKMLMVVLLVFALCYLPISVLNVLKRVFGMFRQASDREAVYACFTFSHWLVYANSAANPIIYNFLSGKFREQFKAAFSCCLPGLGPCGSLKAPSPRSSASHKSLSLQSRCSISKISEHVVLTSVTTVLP
# TAAR1 agonist = human TAAR1 agonism. CHO RD-HGA16 TAAR1, Fluo-8 calcium fluorescence; vehicle wells 0%, saturating PEA agonist 100%. activation, % at 3 µM. actives 0.99% (n = 360,000). AID 624467;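 active = activation above the mean activation of all test compounds in the run plus 3 SD, cut at about 38% in these data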
#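 Assay system: CHO-derived RD-HGA16 cells with stable Gα16 and human TAAR1; timing: 17-24 h seeding, 75 min 37 °C dye, 30 min RT; read-out: % activation from peak over basal fluorescence ratio, DMSO-to-PEA scaled; measured by: kinetic Fluo-8 calcium fluorescence; benchmarks: low control DMSO, high control PEA (EC100); doses: 3 µM single concentration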
# GPR7 antag = blocks human GPR7 receptor signaling. GPR7-expressing cells, fluorescence antagonist assay. actives 1.1% (n = 290,000). AID 1861. inhibition, % at 4.4 µM; in the data active = inhibition above about 16%, passing the limit was not always enough;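 also: cells stimulated with the agonist NPW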
# OX1R antag-2 = blocks the human orexin 1 receptor; actives 1.8% (n = 330,000); O43613; OX1R-expressing cells, FRET antagonist read-out; inhibition, % at 6.6 µM; in the data active = inhibition mostly above about 38%, no sharp cut-off; inactive = mostly below about 40%
# CHO parental Ca = signal in parental CHO cells, OX1R antagonist counter-screen | inhibition, % at 5.6 µM | AID 463079 | parental CHO-K1, ATP-induced calcium, Fluo-8 fluorescence | actives 0.63% (n = 330,000);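 active = inhibition above that plate's mean sample inhibition plus 3 SD, cut at about 26% in these data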
#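 Assay system: parental CHO cells; Read-out basis: percent inhibition of ATP-evoked calcium rise, normalized to controls; Benchmarks: ATP and no-ATP DMSO wells; Compound dosing: single nominal dose of 5.6 µM per compound; Signal: Fluo-8 calcium dye fluorescence; Also added: ATP as calcium-mobilizing challenge; Repeats: singlicate.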
# Numbers stand for hits; – = inactive; · = not tested or not shown. This is a sample that favours compounds with a hit; in the whole collection about 4.5% have one here.
SMILES,TAAR1 antagonist,OX1R antag-1,TAAR1 agonist,GPR7 antag,OX1R antag-2,CHO parental Ca
CN(C)c1ccc(NC(=O)Nc2cccc(Cl)c2)cc1,–,–,–,–,–,–
Cc1ccc(C)n1-n1c(C)nc2sc(-c3ccccc3)cc2c1=O,–,–,–,–,–,39
Cc1csc2c(N3CCN(C(=O)Nc4ccc(Cl)c(Cl)c4)CC3)ncnc12,–,43,–,–,–,–
COc1cc(/C=C(\C#N)C(=O)Nc2cccc(C(=O)O)c2)ccc1OCc1ccc(Cl)cc1,–,–,–,–,–,–
COc1ccccc1N(C(=O)CN1C(=O)c2ccccc2S1(=O)=O)C(C(=O)NCC1CCCO1)c1ccc(F)cc1 (centres undefined),–,–,–,–,–,–
COc1ccc(-c2noc(CCC(=O)NCc3cccnc3)n2)cc1,–,–,–,–,–,–
O=C(N/C(=C\c1ccc([N+](=O)[O-])cc1)C(=O)N1CCCCC1)c1ccccc1Br,–,–,–,–,51,–
Cc1ccc(C(C)C)c(OCC#CCN2CCOCC2)c1,–,–,–,–,–,–
Clc1ccccc1CSc1nnc(-c2ccccn2)n1Cc1ccco1,–,–,–,–,57,–
NS(=O)(=O)c1ccc(CCNc2ccn3nc(-c4cccc(C(F)(F)F)c4)cc3n2)cc1,61,·,–,·,·,·
CCN(CC)c1ccc(/C=N/NC(=O)CC(C)C)cc1,–,–,–,–,–,–
Cc1ccc(-c2[nH]nc(N)c2N=Nc2cccc(Cl)c2C)cc1,–,·,–,–,·,·
CCOc1ccc(NS(=O)(=O)c2ccc(C(=O)N3CCCCCC3)cc2)cc1,–,–,47.0,·,–,–
C/C(=N\Nc1ccc([N+](=O)[O-])cc1)c1ccc(O)cc1,55,–,–,–,–,–
O=C(Cc1ccccc1)Nc1nc(-c2ccc(F)c(F)c2)cs1,56,–,–,–,–,–
COc1ccc(NC(=O)C2(C)CCCN(C(C)=O)C2)cc1F (centres undefined),–,·,–,·,·,·
O=C1CC(C(F)(F)F)=NN1,–,–,–,–,–,–
CC1CCCC(NC(=O)COC(=O)c2ccccc2[N+](=O)[O-])C1C (centres undefined),–,–,–,–,–,–
CC1(c2ccc(OC(F)F)cc2)NC(=O)N(CC(=O)Nc2cccc(S(N)(=O)=O)c2)C1=O (centres undefined),–,–,–,–,–,–
O=C(COC(=O)c1ccc[n+]([O-])c1)Nc1ccccc1OC(F)F,–,–,–,·,–,–
O=C(c1ccccc1Cl)N1CCN(C(=O)C2CCCO2)CC1 (centres undefined),–,·,–,·,·,·
O=S(=O)(Nc1ccccc1)c1cccc2nsnc12,–,–,–,–,–,–
O=C(CC1OC(=O)c2ccccc21)NCC1COc2ccccc2O1 (centres undefined),–,–,–,·,–,–
COc1cc(/C=C/c2ccc3cccc(O)c3n2)c(Br)cc1O,–,–,–,–,–,45
Cc1cc(C)n(C(=O)c2cccc(S(=O)(=O)N3CCCC3)c2)n1,–,–,–,20.8,–,–
SMILES,TAAR1 antagonist,OX1R antag-1,TAAR1 agonist,GPR7 antag,OX1R antag-2,CHO parental Ca
O=C(CSc1nc2ccccc2c(=O)n1NC(=O)Cc1ccccc1)NCc1ccccc1Cl,–,–,–,–,52.6,–
COc1cc(NC(=O)c2cccc3c2C(=O)N(C2CCCCC2)C3)cc(OC)c1OC,53,–,–,–,–,–
O=C(C[C@H]1C/C=C\C[C@H](Cc2ccc(F)cc2)C(=O)O[C@@H](c2ccccc2)CNC1=O)N[C@H](CO)Cc1ccccc1,–,–,55,·,–,–
CN(C)Cc1ccccc1CNC(=O)c1cccc(S(=O)(=O)Nc2ccc3c(c2)OCO3)c1,–,·,–,·,·,·
COc1ccc(CCN(Cc2ccccn2)C(=S)Nc2ccccc2Cl)cc1OC,–,–,–,–,41,–
COc1ccccc1CNC(=O)CN(c1ccc(C)cc1)S(=O)(=O)c1c(C)noc1C,–,–,–,–,71,–
CCOc1ccccc1OCC(=O)Nc1cccc(S(=O)(=O)N2CCCCCC2)c1,58,–,–,·,–,–
CCCCc1c(-c2ccccc2OC)ncn1Cc1cccc(OC)c1,–,·,–,·,·,·
COc1cc(C(=O)NC2CCN(Cc3ccccc3)CC2)cc(Cl)c1OC,–,–,–,–,–,–
Cc1ccc(-c2cc(C(=O)Nc3cccc(S(=O)(=O)N(C)C)c3)c3ccccc3n2)o1,58,–,–,–,–,–
CCOC(=O)c1ccc(-c2ccc3c(=O)c4ccccc4n(C)c3c2)cc1F,–,–,–,–,65.6,–
CC(NC(=O)COC(=O)c1cc([N+](=O)[O-])ccc1N1CCOCC1)c1ccc(F)cc1 (centres undefined),–,–,–,·,39,–
Cc1cc(C)c(C(=O)NC2CCCc3c2cnn3-c2cccc(C)c2C)o1 (centres undefined),–,–,–,–,59,–
Cc1cc(C(=O)OCC(=O)NC(=O)c2cccn2C)c2ccccc2n1,–,–,–,–,–,44.8
COc1ccc(-c2cc(C(F)(F)F)c(C#N)c(SCC(=O)Nc3nc(C)co3)n2)cc1,·,–,·,–,–,–
COc1ccc(OC)c2c1C(=O)c1ccccc1C2=O,–,–,–,–,65,–
CCOc1ccc(NC(=O)COC(=O)CCC(=O)c2cccs2)cc1,–,–,–,·,–,–
CC(C)NC(=O)Nc1ccc2c(c1)C(=O)N([C@@H](C)CO)C[C@H](C)[C@H](CN(C)S(=O)(=O)c1ccccc1)OCCCC[C@H](C)O2,–,·,–,·,·,·
COc1ccc(NC(=O)CCNS(=O)(=O)c2cccc3nsnc23)c(OC)c1,–,–,–,–,73,–
CCCCNC(=O)c1nc(C2CCN(S(=O)(=O)c3ccc(F)c(F)c3)CC2)oc1-c1ccccc1,–,·,–,·,·,·
COc1ccccc1CNC(=O)COC(=O)c1c[nH]c2ccccc12,–,·,–,·,·,·
COc1cccc(C(=O)N[C@H](C(=O)N2CCC[C@H]2C(=O)NCc2ccccc2)C2CCCCC2)c1,–,·,–,·,·,·
NC(CO)c1csc(Nc2ccc(C(F)(F)F)cn2)n1 (centres undefined),–,·,–,·,·,·
Fc1ccc(-n2nnc(-c3cccnc3)n2)cc1,–,–,–,–,–,–
Cc1nn(-c2nc3ccccc3s2)c(C)c1Oc1ccccc1O,·,67.0,·,–,–,31.5
COc1cccc(-c2nc(-c3ccc(NC(=O)c4cccs4)cc3)no2)c1,51,–,–,–,–,–
C=C1CC(Cn2cc(Br)c(=O)[nH]c2=O)(c2ccc(-c3ccccc3)cc2)OC1=O (centres undefined),67.8,·,–,·,·,·
C#CCOCCOCCOCCNc1nc(N2CCN(C(=O)CCCCCCCCCCNC(=O)[C@H]([C@@H](C)CC)n3cc(CCCCCN)nn3)CC2)nc(N2CCN(C(=O)CCCCCCCCCCNC(=O)[C@H](CO)n3cc(CCCCCN)nn3)CC2)n1,·,–,·,·,–,68.0
